Shown are actives, neighbours in structure and some others; about 3% of the full set was active somewhere.
T cruzi repl = inhibitors of intracellular T. cruzi growth, primary screen, luminescence, NIH3T3 host cells. T. cruzi beta-gal in NIH3T3, 90 h. inhibition, % (no concentration beside the values). actives 1.4% (n = 300,000). AID 1885, 2009;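 active = mean inhibition across valid replicates above about 55%, limit read from the data; inconclusive = mean below that limit but half or more replicates reach it; inactive = mean below it, under half of replicates reach it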;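 note: signal also drops with host cell toxicity which is not excluded here; 0% = plate median of DMSO wells and 100% = zero luminescence signal; higher percent means less beta-gal luminescence so fewer parasites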
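System: NIH/3T3 fibroblasts plus reporter T. cruzi. Medium: DMEM plus 2% FBS. Probe or stimulus: 5000 reporter trypomastigotes per well. Compound: single 50 nL compound addition per well in DMSO. Incubation: co-culture of at least 90 h after 3 h attachment. Detection: GalScreen β-gal luminescence, detergent lysis, 60 min. Evaluation: parasite load inhibition, %.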
CR mimetic SO = reduction of superoxide in aged yeast, primary screen, HTS; S. cerevisiae aged cells, superoxide DHE fluorescence; stronger effect = lower value; actives 0.18% (n = 330,000); superoxide response (% of plate mean), % at 10 µM; AID 2690, 2010;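 active = superoxide response under a set limit, about three screen SD below normal, cut at about 65% in these data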;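 note: yeast aged for seven days with compound at 30 °C before DHE staining; 100% = average MFI of all compound-treated wells on the plate with controls excluded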
NRP1-CendR mod = modulators of CendR peptide binding to NRP-1, primary screen, biochemical, fluorescence polarization, uHTS | inhibition, % at 25 µM | actives 0.85% (n = 360,000) | Neuropilin-1 (Homo sapiens), O14786 | FAM-RPARPAR peptide binding to NRP-1;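 active = inhibition or corrected inhibition above about 18%, plus a signal ratio from 0.5 to 1.5, limit read from the data, passing the limit was not always enough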
Target sequence (O14786 whole entry, looked up): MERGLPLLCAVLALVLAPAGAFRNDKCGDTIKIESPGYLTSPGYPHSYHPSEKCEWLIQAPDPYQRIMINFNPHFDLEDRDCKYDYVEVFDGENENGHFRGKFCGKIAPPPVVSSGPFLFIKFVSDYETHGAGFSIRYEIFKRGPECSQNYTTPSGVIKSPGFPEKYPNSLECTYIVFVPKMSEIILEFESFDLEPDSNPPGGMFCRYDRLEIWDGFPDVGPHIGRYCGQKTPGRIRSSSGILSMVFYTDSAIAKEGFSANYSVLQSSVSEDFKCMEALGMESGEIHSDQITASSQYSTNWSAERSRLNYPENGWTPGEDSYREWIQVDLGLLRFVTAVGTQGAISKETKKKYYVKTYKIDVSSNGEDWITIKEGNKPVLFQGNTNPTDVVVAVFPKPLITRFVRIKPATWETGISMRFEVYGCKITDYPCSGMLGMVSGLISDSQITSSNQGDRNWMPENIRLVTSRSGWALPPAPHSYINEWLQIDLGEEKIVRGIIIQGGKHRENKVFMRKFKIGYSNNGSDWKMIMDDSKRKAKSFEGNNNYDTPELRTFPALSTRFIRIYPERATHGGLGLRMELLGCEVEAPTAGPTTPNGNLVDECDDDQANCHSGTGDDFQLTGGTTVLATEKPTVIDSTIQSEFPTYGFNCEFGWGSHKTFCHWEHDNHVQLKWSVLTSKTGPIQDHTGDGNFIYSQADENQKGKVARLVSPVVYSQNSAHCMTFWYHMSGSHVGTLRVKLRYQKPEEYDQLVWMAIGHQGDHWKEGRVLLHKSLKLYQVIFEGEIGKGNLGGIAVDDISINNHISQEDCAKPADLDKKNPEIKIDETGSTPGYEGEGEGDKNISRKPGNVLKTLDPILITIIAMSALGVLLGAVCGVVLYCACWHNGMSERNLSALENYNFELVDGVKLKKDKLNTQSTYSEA
HIF activator = HIF pathway transcriptional activators, primary screen, cell-based, U2OS HRE-luciferase, luminescence | activation, % at 7.5 µM (by protocol) | actives 0.32% (n = 300,000) | U2OS HRE-luciferase reporter; normalized: DMSO 0%, desferrioxamine 100%;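 active = mean activation of at least 10% of the iron chelator positive control signal, with at least half of replicates also reaching 10%; inconclusive = mean and replicate majority disagree about reaching 10%; inactive = mean and most replicates under 10%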
AI-2 QS mod = Vibrio harveyi AI-2 quorum sensing modulators, primary screen, JMH597 strain, luminescence/OD600 ratio; Vibrio harveyi JMH597 AI-2 luminescence/OD600 ratio, 9 h; stronger effect = lower value; strain lacks LuxN and CqsS sensors; 0 = neutral-control median; activity change, % at 7.5 µM; actives 0.4% (n = 300,000); in the data active = activity change below about -75%, passing the limit was not always enough; inconclusive = no clear call, values can overlap the other calls;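 note: luminescence divided by OD600 gain over 9 h not by final OD600 alone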
V-ATPase pH = regulators of yeast V-ATPase proton pumping, primary screen, pHLuorin cytosolic pH fluorescence; S. cerevisiae; response, % at 10 µM; actives 0.37% (n = 350,000); AID 504577, 2011; in the data active = response mostly above about 7.3%, no sharp cut-off; inactive = mostly below about 5.4%; note: actives read high
* = called active by the depositor; ? = inconclusive; / = not tested or not shown.

SMILES | T cruzi repl | CR mimetic SO | NRP1-CendR mod | HIF activator | AI-2 QS mod | V-ATPase pH
O=C(c1cc2cc(F)ccc2[nH]1)N1CCN(Cc2ccc3c(c2)OCO3)CC1 | 20.8 | 96.8 | 0.0 | -0.3 | ? | 13.5*
CSC1=NSC2=NC(=O)/C(=C/c3coc4ccc(O)cc4c3=O)C(=N)N12 | -26.9 | 126.7 | 136.6 | -0.1 | 26.8 | 0.4
CC(C)CC(NS(=O)(=O)c1ccccc1)C(=O)O (centres undefined) | -4.9 | 107.4 | 14.4 | 0.3 | 10.9 | -0.4
CCOC(=O)N1CCN(C(=O)c2ccc(CNS(=O)(=O)c3ccc(NC(C)=O)cc3)cc2)CC1 | -10.4 | 102.2 | 22.8* | -0.6 | 14.6 | 0.7
CCN(CC)CCN(C(=O)c1ccc(S(=O)(=O)N(C)C2CCCCC2)cc1)c1nc2ccc(OC)cc2s1 | 64.6* | 101.3 | 7.3 | -0.2 | 17.2 | -2.7
C#CCOCCOCCOCCNc1nc(N2CCN(C(=O)C([C@@H](C)CC)n3cc(C(N)COC(=O)C(F)(F)F)nn3)CC2)nc(N2CCN(C(=O)[C@H](CCC(=O)O)n3cc(C(N)CC(C)C)nn3)CC2)n1 (some centres undefined) | -20.3 | 96.1 | / | 2.1 | 2.8 | /
COc1ccc(OCCCC(=O)Nc2ccc3c(c2)OCO3)cc1 | -4.8 | 91.0 | 5.5 | 0.8 | 29.6 | 15.9*
O=C(COc1cccc2ccccc12)Nc1ccc(Cl)cc1C(=O)O | -3.4 | 111.6 | -5.5 | 15.5* | 39.1 | 0.4
CCOc1ccc(OCC)c(NC(=O)CN2CCN(c3cccc(C)c3)CC2)c1 | 38.6 | 96.2 | -5.6 | 1.0 | 35.7 | -3.9
CNC(=S)N1N=C(c2ccc(Br)cc2)CC1c1ccc(Br)cc1 (centres undefined) | 77.7* | 100.2 | 10.5 | -0.2 | 52.6 | -3.8
O=S(=O)(O)c1cc(O)c2cc(Nc3ccccc3)ccc2c1 | / | / | 41.9* | / | / | -1.7
CC(C)Nc1nc(NC(C)C)nc(N(C#N)CCOc2ccc(Cl)cc2Cl)n1 | 73.4* | 101.8 | 11.9 | -0.7 | 12.9 | -2.9
Oc1ccc2ccccc2c1N=Nc1ccccn1 | 55.0* | 122.7 | -8.8 | 33.5* | 22.6 | 0.0
NC(N)=N/N=C/c1ccc(OCc2ccccc2)cc1 | 71.4* | 101.2 | -10.4 | 1.6 | 14.3 | -1.8
CCc1ccc(-c2cc(C(F)(F)F)n3nc(C(=O)Nc4c(C)nn(Cc5ccccc5Cl)c4C)cc3n2)s1 | 11.9 | 85.5 | -13.6 | 0.1 | 25.6 | -2.9
Cc1cccc(C(=O)OCC(=O)Nc2c(C)n(C)n(-c3ccccc3)c2=O)c1 | / | 105.1 | 18.8* | / | / | 0.2
CN1CCN(C(=O)/C(=C/c2ccccc2Cl)NC(=O)c2ccccc2)CC1 | -22.0 | 123.6 | 15.2 | -0.1 | 3.6 | -1.0
O=C(COc1ccc(Cl)cc1Cl)N/N=C/CCc1ccccc1 | -0.4 | 102.2 | 10.0 | 10.5* | 17.5 | -1.5
Cc1nc(N2CCCCC2)c2c(C)c(C(=O)Nc3cccc(C(F)(F)F)c3)sc2n1 | 64.6* | 107.2 | 4.7 | -0.7 | 2.7 | 0.9
Cc1ccccc1N=Nc1ccc(O)c2ncccc12 | 42.3 | 94.4 | -6.5 | 38.1* | 41.4 | 4.7
O=C1CCC(OCc2ccccc2)CCN1CC[C@@H](Sc1ccccc1)c1ccccc1 (some centres undefined) | / | / | -5.5 | / | / | /
Cc1cccc(Nc2n[nH]c(C)c2[N+](=O)[O-])c1 | -0.8 | 93.2 | 7.1 | 3.6 | 10.4 | -1.7
CCOC(=O)CN1C(=O)N[C@@H](c2ccccc2)[C@H](C(C)=O)[C@H]1C | 2.8 | 109.2 | 24.7* | -0.3 | 11.2 | -8.2
Cc1ccc(N/N=C/C=C/c2ccco2)cc1 | 73.4* | 78.4 | -22.7 | 4.0 | -4.8 | -4.7

Compound activity as filed in PubChem.
